The record followed here is ChEMBL document CHEMBL1125793 (J Med Chem, 1991).

Assay [1] concerns the target T1, Angiotensin II receptor (Rattus norvegicus, UniProt P29089+P25095+P35351).
T1 sequence (P29089 whole entry): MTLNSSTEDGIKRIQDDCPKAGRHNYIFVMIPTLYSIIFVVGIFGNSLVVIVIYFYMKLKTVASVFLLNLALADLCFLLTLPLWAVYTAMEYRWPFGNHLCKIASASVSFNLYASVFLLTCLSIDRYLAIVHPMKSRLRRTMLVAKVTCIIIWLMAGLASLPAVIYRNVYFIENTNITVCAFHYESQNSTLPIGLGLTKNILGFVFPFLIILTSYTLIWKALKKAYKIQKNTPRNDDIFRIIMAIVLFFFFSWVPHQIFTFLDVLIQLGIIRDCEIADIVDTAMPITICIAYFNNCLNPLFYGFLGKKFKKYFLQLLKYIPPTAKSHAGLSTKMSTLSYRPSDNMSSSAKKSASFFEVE
T1 sequence (P25095 whole entry): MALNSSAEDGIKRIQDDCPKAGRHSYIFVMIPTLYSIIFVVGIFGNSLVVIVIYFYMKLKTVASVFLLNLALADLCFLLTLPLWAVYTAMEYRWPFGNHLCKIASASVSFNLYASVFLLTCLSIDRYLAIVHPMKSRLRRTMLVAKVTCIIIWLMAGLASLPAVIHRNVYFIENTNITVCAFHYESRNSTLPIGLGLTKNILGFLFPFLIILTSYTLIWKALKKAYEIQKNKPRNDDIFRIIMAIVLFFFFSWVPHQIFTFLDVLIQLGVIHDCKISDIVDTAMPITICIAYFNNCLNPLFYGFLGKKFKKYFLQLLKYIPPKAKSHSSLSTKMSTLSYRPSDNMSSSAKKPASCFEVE
T1 sequence (P35351 whole entry): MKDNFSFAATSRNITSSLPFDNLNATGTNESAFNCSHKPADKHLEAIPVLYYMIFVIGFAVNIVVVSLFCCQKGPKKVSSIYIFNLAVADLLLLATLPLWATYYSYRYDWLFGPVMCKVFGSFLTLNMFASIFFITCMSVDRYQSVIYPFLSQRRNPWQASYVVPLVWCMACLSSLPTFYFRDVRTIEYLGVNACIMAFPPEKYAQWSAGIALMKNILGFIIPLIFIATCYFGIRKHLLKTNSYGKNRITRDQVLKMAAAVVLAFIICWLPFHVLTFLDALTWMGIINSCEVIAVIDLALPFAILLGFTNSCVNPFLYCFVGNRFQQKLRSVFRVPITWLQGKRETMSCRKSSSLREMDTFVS
Kind of assay: Binding affinity against Angiotensin II receptor, from rat adrenal gland. Type of assay: tissue-based.

The target in assay [2] is T1, Angiotensin II receptor. Kind of assay: Binding affinity for rat brain Angiotensin II receptor.
Assay [3] addresses T2, Angiotensin II receptor (Rattus norvegicus) (UniProt P29089+P25095+P35351). Description: Inhibitory activity against Angiotensin II receptor, from rat adrenal gland at a concentration of 10 uM. Type of assay: tissue-based. In a few lines:
(§1)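 Displacement of 125I-Ang II ([…]) from rat adrenal membrane fraction, with test agent at a single 10 μM. Buffer was Tris-HCl, NaCl, 5 mM DTT and BSA; incubation 30 min at 22–25 °C in duplicate.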

The target in assay [4] is T2, Angiotensin II receptor (Rattus norvegicus). Kind of assay: Inhibitory activity against angiotensin II receptor at a concentration of 10 uM in rat. The essentials:
as §1

As to `O=C(O)[C@@H]1Cc2c(ncn2Cc2ccc(C(F)(F)F)cc2)CN1C(=O)C(c1ccccc1)c1ccccc1`, the IC50 in assay [1] was 190 nM; in assay [2], 800 nM.

`O=C(O)C1Cc2ncn(Cc3ccccc3)c2CN1C(=O)Nc1ccccc1` (stereo not drawn): the inhibition in assay [3] was 24%.

Consider `O=C(O)C1Cc2c(ncn2Cc2ccccc2)CN1C(=O)C(c1ccccc1)c1ccccc1` (stereo in doubt; 18a), for which the half-inhibitory concentration (IC50) in assay [1] stood at 440 nM; in assay [2], 3800 nM.

In the case of `O=C(O)[C@@H]1Cc2c(ncn2CCCc2ccccc2)CN1C(=O)C(c1ccccc1)c1ccccc1`, the IC50 in assay [1] was determined as 700 nM; in assay [2], 400 nM.

For `COc1ccc(Cn2cnc3c2CC(CO)N(C(=O)C(c2ccccc2)c2ccccc2)C3)cc1C` (stereo not drawn), the IC50 in assay [1] was found to be 370 nM; in assay [2], 130 nM.

`NC(=O)C1Cc2c(ncn2Cc2ccccc2)CN1C(=O)Nc1ccccc1` (stereo not drawn) showed an inhibition in assay [3] of 14%.

In the case of `O=C(O)C1Cc2c(ncn2Cc2ccccc2)CN1C(=O)C(c1ccc(Cl)cc1)c1ccc(Cl)cc1` (stereo not drawn), the IC50 is 6800 nM in assay [1] and 8200 nM in assay [2].

In the case of `CC(=O)N1Cc2ncn(Cc3ccccc3)c2CC1C(=O)O` (stereo not drawn), the inhibition in assay [3] is 4%.

Turning to `O=C(O)C1Cc2c(ncn2Cc2ccccc2)CN1C(=O)C1c2ccccc2-c2ccccc21` (stereo not drawn), the IC50 in assay [1] was 8000 nM; in assay [2] it was 19000 nM.

For `COc1ccc(Cn2cnc3c2C[C@@H](C(=O)O)N(C(=O)C2c4ccccc4-c4ccccc42)C3)cc1C`, the inhibition in assay [4] amounted to 27%.

Compound `O=C(O)C1Cc2c(ncn2Cc2ccccc2)CN1C(=O)Cc1ccccc1` (stereo in doubt; 14a) came in with an IC50 in assay [1] of 740 nM.

In the case of `COc1ccc(Cn2cnc3c2CC(CO)N(C(=O)N(C)c2ccccc2)C3)cc1C` (stereo not drawn), the IC50 in assay [1] is 520 nM.

For the compound `CN(C)c1ccc(Cn2cnc3c2C[C@@H](C(=O)O)N(C(=O)C(c2ccccc2)c2ccccc2)C3)cc1`, the IC50 in assay [1] turned out to be 85 nM.

In assay [1], `COc1ccc(Cn2cnc3c2C[C@@H](C(=O)O)N(C(=O)C(c2ccccc2)c2ccccc2)C3)cc1` gave a half-inhibitory concentration (IC50) of 290 nM.

In turn, `COc1ccc(Cn2cnc3c2CCN(C(=O)C(c2ccccc2)c2ccccc2)C3)cc1C` gave an IC50 in assay [1] of 4400 nM.

The compound `O=C(O)[C@@H]1Cc2c(ncn2Cc2ccc3ccccc3c2)CN1C(=O)C(c1ccccc1)c1ccccc1` yielded an IC50 in assay [1] of 270 nM.

`CCc1cc(Cn2cnc3c2C[C@@H](C(=O)O)N(C(=O)C(c2ccccc2)c2ccccc2)C3)ccc1OC` yielded an IC50 in assay [1] of 50 nM.

As for `COc1ccc(Cn2cnc3c2C[C@@H](C(=O)O)N(C(=O)CC2CCCCC2)C3)cc1C`, the concentration for half-maximal inhibition (IC50) in assay [1] turned out to be 2000 nM.

On to `COc1ccc(C(C(=O)N2Cc3ncn(Cc4ccc(OC)c(C)c4)c3C[C@H]2C(=O)O)c2ccc(OC)cc2)cc1`, for which the half-inhibitory concentration (IC50) in assay [1] worked out at 2000 nM.

For the compound `O=C(O)[C@@H]1Cc2c(ncn2CCC2CCCCC2)CN1C(=O)C(c1ccccc1)c1ccccc1`, the IC50 in assay [1] worked out at 240 nM.

For `Cc1cc(Cn2cnc3c2C[C@@H](C(=O)O)N(C(=O)C(c2ccccc2)c2ccccc2)C3)ccc1N(C)C`, the IC50 was 34 nM in assay [1] and 210 nM in assay [2].

With `COc1ccc(Cn2cnc3c2C[C@@H](C(=O)O)N(C(=O)C(c2ccc([N+](=O)[O-])cc2)c2ccc([N+](=O)[O-])cc2)C3)cc1C`, in assay [1], the IC50 was 13000 nM.

Regarding `Cc1cccc(Cn2cnc3c2C[C@@H](C(=O)O)N(C(=O)C(c2ccccc2)c2ccccc2)C3)c1`, the IC50 in assay [1] is 150 nM; in assay [2] it was 1600 nM.

`CN(Cc1ccccc1)C(=O)N1Cc2ncn(Cc3ccccc3)c2CC1C(=O)O` (stereo not drawn) yielded a concentration for half-maximal inhibition (IC50) in assay [1] of 4100 nM.

With `O=C(C(c1ccccc1)C1CCCC1)N1Cc2ncn(Cc3ccccc3)c2CC1CO` (stereo not drawn), the IC50 in assay [1] stood at 6700 nM.

In turn, `COc1ccc(Cn2cnc3c2C[C@@H](C(=O)O)N(C(=O)C(c2ccc(C)cc2)c2ccc(C)cc2)C3)cc1C` yielded an IC50 in assay [1] of 510 nM.

As to `O=C(O)[C@@H]1Cc2c(ncn2CCC23CC4CC(CC(C4)C2)C3)CN1C(=O)C(c1ccccc1)c1ccccc1`, the IC50 in assay [1] was 130 nM; in assay [2], 170 nM.

`O=C(O)C1Cc2c(ncn2Cc2ccccc2)CN1C(=O)c1ccccc1` (stereo not drawn) displayed an inhibition in assay [3] of 12%.

With `COC(=O)C1Cc2c(ncn2Cc2ccc([N+](=O)[O-])c(C)c2)CN1C(=O)C(c1ccccc1)c1ccccc1` (stereo not drawn), the IC50 in assay [1] came out at 5100 nM.

In turn, `COc1ccc(Cn2cnc3c2C[C@@H](C(=O)O)N(C(=O)C(c2ccccc2)c2ccccc2)C3)cc1[N+](=O)[O-]` had an IC50 in assay [1] of 51 nM.

In turn, `O=C(O)C1Cc2c(ncn2Cc2ccccc2)CN1C(=O)Nc1ccccc1` (stereo not drawn) had an IC50 in assay [1] of 2100 nM.

In the case of `O=C(O)C1Cc2c(ncn2Cc2ccccc2)CN1C(=O)C(c1ccc(F)cc1)c1ccc(F)cc1` (stereo not drawn), in assay [1], the IC50 amounted to 2100 nM.

On to `Cc1cc(Cn2cnc3c2C[C@@H](C(=O)O)N(C(=O)C(c2ccccc2)c2ccccc2)C3)ccc1[N+](=O)[O-]`, for which the IC50 in assay [1] was found to be 290 nM.

`CNC(=O)Nc1ccc(Cn2cnc3c2C[C@@H](C(=O)O)N(C(=O)C(c2ccccc2)c2ccccc2)C3)cc1C` registered an IC50 in assay [1] of 44 nM.

As for `O=C(C(=O)N1Cc2ncn(Cc3ccccc3)c2CC1C(=O)O)c1ccccc1` (stereo not drawn), the half-inhibitory concentration (IC50) in assay [1] was found to be 2400 nM.

With `COc1cccc(Cn2cnc3c2C[C@@H](C(=O)O)N(C(=O)C(c2ccccc2)c2ccccc2)C3)c1`, the IC50 in assay [1] stood at 120 nM.

For `CC(c1ccccc1)n1cnc2c1C[C@@H](C(=O)O)N(C(=O)C(c1ccccc1)c1ccccc1)C2` (stereo partly drawn), the IC50 in assay [1] was found to be 1100 nM.

Take `COC(=O)C1Cc2c(ncn2Cc2ccccc2)CN1C(=O)C(c1ccccc1)c1ccccc1` (stereo not drawn): the IC50 in assay [1] worked out at 8800 nM.

Consider `O=C(O)[C@@H]1Cc2c(ncn2CCc2ccccc2)CN1C(=O)C(c1ccccc1)c1ccccc1`, for which, in assay [1], the IC50 was 240 nM.

What is called IC50 is the concentration needed to halve the response being measured. Read a low IC50 as greater potency in that assay. As usually defined, the inhibition is the change of the read-out against control, counted positive when it falls. High values mean strong suppression, low ones little suppression.
